Reference: ChEMBL document CHEMBL4316599, “Synthesis, in vitro and in vivo biological evaluation of substituted 3-(5-imidazo[2,1-b]thiazolylmethylene)-2-indolinones as new potent anticancer agents” (Eur J Med Chem, 2019)
Activity calls are given as the source filed them. No cut-off for these calls is given here.

Tests used:
[1] = Cytotoxicity against human COLON cells after 48 hrs by SRB assay; assay type: functional
How it was run: (§1)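 NCI-60 screen: single-dose pass at 10^-5 M, then a five-concentration assay from 10^-9 to 10^-4 M (highest 100 μM). Exposure was 48 h under standard NCI protocols. GI50, TGI and LC50 were derived per cell line and averaged by subpanel. Repeated tests are the mean of two experiments.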

[2] = Cytotoxicity against human PHA-stimulated PBL after 72 hrs by MTT assay; assay type: cell-based; settings: PHA-stimulated peripheral blood lymphocytes (PBL)
How it was run: (§2)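 Lymphocytes from healthy donors were isolated on a Lymphoprep gradient and held overnight in RPMI-1640 with 10% FBS. Non-adherent cells were set at 5×10^5 cells/mL, either resting or stimulated with 2.5 μg/mL PHA. Cells were exposed to a range of compound concentrations for 72 h and viability read by MTT. GI50 is the mean ± SEM of three separate experiments.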

HeLa [3] = experiment: Cell cycle arrest in human HeLa cells assessed as reduction in accumulation of cells at S phase up to 1000 nM after 24 hrs by propidium iodide staining-based flow cytometric analysis; assay type: functional
How it was run: (§3)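 Cells exposed to a range of concentrations for 24 h (HeLa at 5×10^5 cells), then fixed in ice-cold 70% ethanol. Lysis buffer with RNase A and 0.1% Triton X-100 was applied before PI staining. DNA content was read by flow cytometry and G1/S/G2/M fractions taken from DNA histograms. Mean ± SEM of two independent experiments.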

HeLa [4] = experiment: Induction of apoptosis in human HeLa cells assessed as decrease in Mcl-1 levels at 50 to 250 nM after 24 hrs by Western blot analysis; assay type: functional, cell-based
How it was run: (§4)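 HeLa cells treated 24 h, washed in ice-cold PBS and lysed on ice 30 min. Lysates were spun at 15000 x g, 4 °C. 10 µg protein run on SDS-PAGE and blotted to PVDF. Blots were blocked in 5% BSA overnight at 4 °C and probed 2 h at room temperature. Detection by HRP-secondary and ECL, with bands normalized to β-actin as fold of untreated. Three independent experiments, one-way ANOVA/Dunnett.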

HT-29 [5] = experiment: Cell cycle arrest in human HT-29 cells assessed as reduction in accumulation of cells at S phase up to 1000 nM after 24 hrs by propidium iodide staining-based flow cytometric analysis; assay type: functional; how it was run: as §3
HeLa [6] = experiment: Induction of ROS generation in human HeLa cells at 250 nM after 12 to 24 hrs by H2-DCFDA staining-based assay; assay type: functional, cell-based
How it was run: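 HeLa cells treated 6, 12, 24 or 48 h, then loaded with H2-DCFDA and analysed by flow cytometry for ROS. Mean ± SEM of three independent experiments, compared against control.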

Ovarian carcinoma cell = experiment: Cytotoxicity against human ovarian cancer cells after 48 hrs by SRB assay; assay type: functional; how it was run: as §1
HT-29 [7] = experiment: Cell cycle arrest in human HT-29 cells assessed as reduction in accumulation of cells at G1 phase up to 1000 nM after 24 hrs by propidium iodide staining-based flow cytometric analysis; assay type: functional; how it was run: as §3
HeLa [8] = experiment: Cell cycle arrest in human HeLa cells assessed as accumulation of cells at G2/M phase after 24 hrs by propidium iodide staining-based flow cytometric analysis; assay type: functional; how it was run: as §3
HeLa [9] = experiment: Cell cycle arrest in human HeLa cells assessed as decrease in p-cdc25c expression at 50 to 250 nM after 24 hrs by Western blot analysis; assay type: functional, cell-based; how it was run: as §4
HeLa [10] = experiment: Induction of apoptosis in human HeLa cells assessed as increase in caspase-9 activity at 50 to 250 nM after 24 hrs by Western blot analysis; assay type: functional, cell-based; how it was run: as §4
A549 [11] = experiment: Induction of apoptosis in human A549 cells at 100 nM after 24 to 48 hrs by Annexin V-FITC/propidium iodide staining-based flow cytometric analysis; assay type: functional, cell-based
How it was run: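 A549 cells treated 24 or 48 h at 12.5–100 nM, then double-stained with annexin-V-FITC and PI. Phosphatidylserine exposure was read by flow cytometry. Mean ± SEM of three independent experiments.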

K562 [12] = experiment: Cell cycle arrest in human K562 cells assessed as mitotic index at IC50 by Giemsa staining-based assay (reference value: 3%); assay type: functional
Melanoma cell line = experiment: Cytotoxicity against human melanoma cells after 48 hrs by SRB assay; assay type: functional; how it was run: as §1
HT-29 [13] = experiment: Cell cycle arrest in human HT-29 cells assessed as accumulation of cells at G2/M phase after 24 hrs by propidium iodide staining-based flow cytometric analysis; assay type: functional; how it was run: as §3
A549 [14] = experiment: Cell cycle arrest in human A549 cells assessed as accumulation of cells at G2/M phase after 24 hrs by propidium iodide staining-based flow cytometric analysis; assay type: functional; how it was run: as §3
[15] = Cytotoxicity against human PBL after 72 hrs by MTT assay; assay type: cell-based; settings: peripheral blood lymphocytes (PBL); how it was run: as §2
K562 [16] = experiment: Cell cycle arrest in human K562 cells assessed as mitotic index at 5 times IC50 by Giemsa staining-based assay (reference value: 3%); assay type: functional
K562 [17] = experiment: Cytotoxicity against human K562 cells after 16 hrs by SRB assay; settings: K562, 16 h
HeLa [18] = experiment: Induction of mitochondrial membrane depolarization in human HeLa cells at 250 to 500 nM after 6 to 48 hrs by JC-1 staining-based assay; assay type: functional, cell-based; settings: TDE = time-dependent effect
How it was run: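 HeLa cells treated at 250-500 nM for 6, 12, 24 or 48 h, then stained with JC-1. Percentage of cells with low mitochondrial membrane potential measured by flow cytometry. Mean ± SEM of three independent experiments.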

A549 [19] = experiment: Cell cycle arrest in human A549 cells assessed as reduction in accumulation of cells at G1 phase up to 600 nM after 24 hrs by propidium iodide staining-based flow cytometric analysis; assay type: functional; how it was run: as §3
HeLa [20] = experiment: Cell cycle arrest in human HeLa cells assessed as reduction in accumulation of cells at G1 phase up to 1000 nM after 24 hrs by propidium iodide staining-based flow cytometric analysis; assay type: functional; how it was run: as §3
HeLa [21] = experiment: Induction of apoptosis in human HeLa cells assessed as increase in caspase-3 activity at 50 to 250 nM after 24 hrs by Western blot analysis; assay type: functional, cell-based; how it was run: as §4
Breast carcinoma cell = experiment: Cytotoxicity against human breast cancer cells after 48 hrs by SRB assay; assay type: functional; how it was run: as §1
Leukemia cell = experiment: Cytotoxicity against human leukemia cells after 48 hrs by SRB assay; assay type: functional; how it was run: as §1
Renal cancer cell line = experiment: Cytotoxicity against human renal cancer cells after 48 hrs by SRB assay; assay type: functional; how it was run: as §1
HeLa [22] = experiment: Induction of apoptosis in human HeLa cells assessed as decrease in Bcl-2 levels at 50 to 250 nM after 24 hrs by Western blot analysis; assay type: functional, cell-based; how it was run: as §4
NSCLC = experiment: Cytotoxicity against human NSCLC cells after 48 hrs by SRB assay; assay type: functional; how it was run: as §1
K562 [23] = experiment: Cytotoxicity against human K562 cells after 48 hrs by SRB assay; assay type: functional, cell-based
CNS carcinoma cell = experiment: Cytotoxicity against human CNS cancer cells after 48 hrs by SRB assay; assay type: functional; how it was run: as §1
A549 [24] = experiment: Cell cycle arrest in human A549 cells assessed as reduction in accumulation of cells at S phase up to 600 nM after 24 hrs by propidium iodide staining-based flow cytometric analysis; assay type: functional; how it was run: as §3
Prostatic carcinoma cell = experiment: Cytotoxicity against human prostate cancer cells after 48 hrs by SRB assay; assay type: functional; how it was run: as §1
Tubulin (Bos taurus) [25] = target: T1, Tubulin (Bos taurus) (UniProt Q6B856+Q862L2+Q862F3); experiment: Inhibition of [3H]colchicine binding to bovine brain tubulin at 50 uM after 20 mins relative to control
How it was run: (§5)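 Reaction mixtures held 1 μM tubulin, 5 μM [³H]colchicine and test compound at 5 or 50 μM. Read-out was percent inhibition of colchicine binding.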

K562 [26] = experiment: Cell cycle arrest in human K562 cells assessed as mitotic index at 10 times IC50 by Giemsa staining-based assay (reference value: 3%); assay type: functional
Tubulin = Tubulin (Bos taurus, UniProt Q6B856+Q862L2+Q862F3); experiment: Inhibition of bovine brain tubulin polymerization after 20 mins by spectrophotometric analysis
How it was run: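 Bovine brain tubulin (10 μM) in glutamate buffer preincubated with varying compound levels at 30 °C, then chilled to 0 °C. GTP added to 0.4 mM final, then warmed to 30 °C. Assembly followed by turbidity at 350 nm. IC50 is the concentration halving the extent of assembly after 20 min.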

Tubulin (Bos taurus) [27] = target: T1, Tubulin (Bos taurus); experiment: Inhibition of [3H]colchicine binding to bovine brain tubulin at 5 uM after 20 mins relative to control; how it was run: as §5
[28] = read-out: LC50 (the source's name)

## O=C1Nc2c(ccc3ccccc23)/C1=C\c1c(-c2cccnc2)nc2sccn12
[1]
  GI50: 0.15 µM
  TGI: 9.42 µM
[1]; [28]
  CC50: 49 µM
[2]
  GI50 at 72 h: 2.5 µM
HeLa [3]
  Activity: Active
HeLa [4]
  Activity: Active
HT-29 [5]
  Activity: Active
HeLa [6]
  Activity: Active
Ovarian carcinoma cell
  GI50: 1.21 µM
  LC50 (50% lethal concentration): 41.2 µM
  TGI: 12.3 µM
HT-29 [7]
  Activity: Active
HeLa [8]
  Activity: Dose-dependent effect
HeLa [9]
  Activity: Active
HeLa [10]
  Activity: Active
A549 [11]
  Activity: Active
K562 [12]
  Activity: 22%
Melanoma cell line
  GI50: 1.65 µM
  TGI: 17.6 µM
Melanoma cell line; [28]
  CC50: 66.5 µM
HT-29 [13]
  Activity: Dose-dependent effect
A549 [14]
  Activity: Dose-dependent effect
[15]
  GI50 at 72 h: 3.1 µM
K562 [16]
  Activity: 64%
K562 [17]
  IC50: 0.2 µM
HeLa [18]
  Activity: Tde
A549 [19]
  Activity: Active
HeLa [20]
  Activity: Active
HeLa [21]
  Activity: Active
Breast carcinoma cell
  GI50: 0.26 µM
  LC50 (concentration killing 50% of cells): 70.8 µM
  TGI: 20.1 µM
Leukemia cell
  GI50: 0.11 µM
  TGI: 46.4 µM
Renal cancer cell line
  GI50: 1.24 µM
  LC50 (50% lethal concentration): 49.2 µM
  TGI: 15.9 µM
HeLa [22]
  Activity: Active
NSCLC
  GI50: 1.78 µM
  LC50: 61.7 µM
  TGI: 16.2 µM
K562 [23]
  Activity: Dose-dependent effect
CNS carcinoma cell
  GI50: 1.16 µM
  TGI: 13.9 µM
CNS carcinoma cell; [28]
  CC50: 47.5 µM
A549 [24]
  Activity: Active
Prostatic carcinoma cell
  GI50: 0.1 µM
  TGI: 11.1 µM
Prostatic carcinoma cell; [28]
  CC50: 33.4 µM
Tubulin (Bos taurus) [25]
  inhibition: 56%
K562 [26]
  Activity: 78%
Tubulin
  IC50: 2.2 µM
Tubulin (Bos taurus) [27]
  inhibition: 31%
